# Test results taken from ChEMBL document CHEMBL1143969, “Synthesis and pharmacological evaluation of bicyclic SNC80 analogues with separated benzhydryl moiety” (Bioorg Med Chem, 2008).
# Assays:
# [1] = biological target: T1, Delta-type opioid receptor (Homo sapiens, UniProt P41143); experiment: Displacement of [3H]deltorphine 2 from human delta opioid receptor expressed in CHOK1 cells at 10 uM; type: cell-based; conditions: CHO-K1
# Method in brief: (§1)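 Membranes diluted 1:87 in 50 mmol/L Tris-HCl, 5 mmol/L MgCl2, pH 7.4; radioligand solution 10 nmol/L (stock), 0.5% DMSO. Incubated 120 min at rt, filtered through PEI-soaked GF/B filters, washed three times with cold buffer, dried 1 h at 55 °C, scintillation counted. Naloxone defines non-specific binding. Ki determined where inhibition at 10 µM exceeded 50%.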
# Mu-type opioid receptor [2] = biological target: T2, Mu-type opioid receptor (Homo sapiens, UniProt P35372); experiment: Displacement of [3H]naloxone from human mu opioid receptor expressed in CHOK1 cells at 10 uM; type: cell-based; conditions: CHO-K1
# T2 sequence (P35372 whole entry): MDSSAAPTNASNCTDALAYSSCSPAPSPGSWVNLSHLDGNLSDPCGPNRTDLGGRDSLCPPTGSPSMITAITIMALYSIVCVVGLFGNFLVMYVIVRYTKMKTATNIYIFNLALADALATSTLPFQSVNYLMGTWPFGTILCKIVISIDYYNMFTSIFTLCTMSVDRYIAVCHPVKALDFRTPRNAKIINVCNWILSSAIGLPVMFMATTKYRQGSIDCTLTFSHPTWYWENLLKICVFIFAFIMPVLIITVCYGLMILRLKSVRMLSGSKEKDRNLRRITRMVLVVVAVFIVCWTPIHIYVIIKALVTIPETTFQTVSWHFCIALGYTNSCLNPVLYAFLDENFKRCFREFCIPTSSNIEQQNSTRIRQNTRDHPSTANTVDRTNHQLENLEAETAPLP
# Method in brief: (§2)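 Membranes in Tris-HCl pH 7.4 + 0.06% BSA, premixed with wheatgerm agglutinin SPA beads; radioligand solution 10 nmol/L (stock), ~25% DMSO in added solutions. Incubated 150 min at rt, centrifuged 20 min at 500 rpm, counted by scintillation proximity. Naloxone defines non-specific binding. Ki determined where inhibition at 10 µM exceeded 50%.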
# [3] = biological target: T3, Kappa-type opioid receptor (Homo sapiens, UniProt P41145); experiment: Displacement of [3H]C1-977 from human kappa opioid receptor expressed in HEK293 cells at 10 uM; type: cell-based
# T3 sequence (P41145 whole entry): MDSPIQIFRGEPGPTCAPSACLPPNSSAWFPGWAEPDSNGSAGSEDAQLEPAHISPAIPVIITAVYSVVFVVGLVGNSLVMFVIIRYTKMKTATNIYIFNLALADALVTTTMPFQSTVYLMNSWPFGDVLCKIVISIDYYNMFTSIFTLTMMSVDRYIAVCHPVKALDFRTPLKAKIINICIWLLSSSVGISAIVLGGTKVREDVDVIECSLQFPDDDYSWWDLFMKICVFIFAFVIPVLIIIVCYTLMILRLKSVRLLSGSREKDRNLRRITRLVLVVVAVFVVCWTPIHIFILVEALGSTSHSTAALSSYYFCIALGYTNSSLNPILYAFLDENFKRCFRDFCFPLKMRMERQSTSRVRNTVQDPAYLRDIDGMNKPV
# Method in brief: (§3)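 SPA format as for mu: membranes diluted 1:34 in 50 mmol/L Tris-HCl, 0.05% NaN3, pH 7.4, mixed with wheatgerm agglutinin SPA beads; 150 min at rt, centrifugation, scintillation counting. Ki determined where inhibition at 10 µM exceeded 50%.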
# [4] = biological target: Nociceptin receptor (Homo sapiens) (UniProt P41146); experiment: Displacement of [3H]nociceptin from human ORL1 receptor expressed in HEK293 cells at 10 uM; type: cell-based
# Sequence of Nociceptin receptor (Homo sapiens) (P41146 whole entry): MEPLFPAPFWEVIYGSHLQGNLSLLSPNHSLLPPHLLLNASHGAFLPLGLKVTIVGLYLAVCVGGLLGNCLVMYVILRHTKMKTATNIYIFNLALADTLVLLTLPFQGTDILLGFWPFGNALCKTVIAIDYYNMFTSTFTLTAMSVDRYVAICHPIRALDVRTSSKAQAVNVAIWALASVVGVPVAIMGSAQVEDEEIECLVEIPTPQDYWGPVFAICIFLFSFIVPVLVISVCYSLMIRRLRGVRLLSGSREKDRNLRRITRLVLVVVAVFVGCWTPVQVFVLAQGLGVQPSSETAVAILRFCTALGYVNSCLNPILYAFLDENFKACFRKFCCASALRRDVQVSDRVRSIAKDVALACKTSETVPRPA
# Mu-type opioid receptor [5] = biological target: T2, Mu-type opioid receptor; experiment: Displacement of [3H]naloxone from human mu opioid receptor expressed in CHOK1 cells; type: cell-based, CHO-K1; method in brief: as §2
# [6] = biological target: T3, Kappa-type opioid receptor; experiment: Displacement of [3H]C1-977 from human kappa opioid receptor expressed in HEK293 cells; type: cell-based; method in brief: as §3
# [7] = biological target: T1, Delta-type opioid receptor; experiment: Displacement of [3H]deltorphine 2 from human delta opioid receptor expressed in CHOK1 cells; type: cell-based, CHO-K1
# Method in brief: as §1, with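 “binding.” for “binding. Ki determined where inhibition at 10 µM exceeded 50%.”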
# T1 sequence (P41143 whole entry): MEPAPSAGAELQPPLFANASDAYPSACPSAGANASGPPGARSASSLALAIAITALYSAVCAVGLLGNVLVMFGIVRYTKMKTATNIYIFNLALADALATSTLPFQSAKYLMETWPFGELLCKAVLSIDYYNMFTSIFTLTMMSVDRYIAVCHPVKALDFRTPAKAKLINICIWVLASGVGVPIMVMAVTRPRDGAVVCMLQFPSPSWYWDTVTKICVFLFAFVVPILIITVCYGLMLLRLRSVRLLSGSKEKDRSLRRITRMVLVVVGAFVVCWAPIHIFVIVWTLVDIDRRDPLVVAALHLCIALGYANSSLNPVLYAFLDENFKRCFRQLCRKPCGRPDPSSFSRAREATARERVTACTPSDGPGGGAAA
SMILES,inhibition [1],inhibition (Mu-type opioid receptor [2]),inhibition [3],inhibition [4],Ki (Mu-type opioid receptor [5]),Ki [6],Ki [7]
C=CCN1C[C@@H]2[C@H](c3ccccc3)CC[C@H]1CN2Cc1ccc(C(=O)N(CC)CC)cc1,6%,56%,73%,7%,7300 nM,1700 nM,
C=CCN1C[C@H]2C(c3ccccc3)=CC[C@@H]1CN2Cc1ccc(C(=O)N(CC)CC)cc1,87%,91%,31%,< 10%,250 nM,,740 nM
C=CCN1C[C@@H]2C(c3ccccc3)=CC[C@H]1CN2Cc1ccc(C(=O)N(CC)CC)cc1,14%,56%,76%,9%,6800 nM,890 nM,
C=CCN1C[C@@H]2[C@@H](c3ccccc3)CC[C@H]1CN2Cc1ccc(C(=O)N(CC)CC)cc1,34%,58%,76%,14%,6320 nM,1100 nM,
CCCN1C[C@@H]2[C@H](c3ccccc3)CC[C@H]1CN2Cc1ccc(C(=O)N(CC)CC)cc1,4%,61%,63%,1%,5700 nM,2400 nM,
CCCN1C[C@@H]2[C@@H](c3ccccc3)CC[C@H]1CN2Cc1ccc(C(=O)N(CC)CC)cc1,4%,44%,49%,3%,,,
CCCN1C[C@@H]2C(c3ccccc3)=CC[C@H]1CN2Cc1ccc(C(=O)N(CC)CC)cc1,20%,55%,22%,45%,,,
